Results from ChEMBL document CHEMBL3271957 (J Med Chem, 1977).
Values after ≈ are worked out from the molar mass of the structure shown.

Experiments:
CCRF-CEM = assay: Cytotoxicity against human CCRF-CEM cells; type: functional; settings: read-out: ID50 (the source's name)
[1] = Toxicity in BDF/1 hybrid mouse xenografted with mouse L1210 cells administered q3d on day 1, 4 and 7; type: organism-based; settings: in vivo
How it was run: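 Male BDF/1 hybrid mice carrying ip-inoculated L-1210 cells (10^5) dosed ip on days 1, 4 and 7 (first dose 24 h post-implant) with compound in 0.1 M phosphate buffer, pH 8. Value expressed as optimal nontoxic dose in mg/kg ×3; where the top level tested was nontoxic, the highest nontoxic dose tested is given.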

[2] = system: Lacticaseibacillus rhamnosus; assay: Antimicrobial activity against Lactobacillus casei ATCC 7469 assessed as growth inhibition; type: functional
Thymidylate synthase = target: T1, Thymidylate synthase (Lactobacillus casei, UniProt P00469); assay: Inhibition of MTX-resistant Lactobacillus casei thymidylate synthetase; parameters: species or system Lacticaseibacillus casei
T1 sequence (P00469 whole entry): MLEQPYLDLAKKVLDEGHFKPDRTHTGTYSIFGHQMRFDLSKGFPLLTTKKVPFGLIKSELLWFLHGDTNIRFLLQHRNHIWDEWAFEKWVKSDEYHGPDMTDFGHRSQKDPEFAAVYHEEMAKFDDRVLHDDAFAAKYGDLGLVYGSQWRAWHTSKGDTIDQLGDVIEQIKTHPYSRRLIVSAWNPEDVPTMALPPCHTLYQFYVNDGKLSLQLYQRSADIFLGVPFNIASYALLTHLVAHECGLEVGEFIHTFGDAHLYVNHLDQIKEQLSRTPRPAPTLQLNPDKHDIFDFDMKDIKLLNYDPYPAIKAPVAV

Dihydrofolate reductase = Dihydrofolate reductase (Lactobacillus casei, UniProt P00381); assay: Inhibition of MTX-resistant Lactobacillus casei dihydrofolate reductase; parameters: species or system Lacticaseibacillus casei
Chain of Dihydrofolate reductase (P00381 whole entry): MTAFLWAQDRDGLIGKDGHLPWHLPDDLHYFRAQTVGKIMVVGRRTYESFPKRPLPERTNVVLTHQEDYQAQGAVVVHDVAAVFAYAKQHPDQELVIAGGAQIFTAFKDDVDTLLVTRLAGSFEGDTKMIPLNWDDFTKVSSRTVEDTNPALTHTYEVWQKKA

L1210 = assay: Antitumor activity against mouse L1210 cells allografted in BDF/1 hybrid mouse assessed as increase in life span relative to control; type: functional
How it was run: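 Male BDF/1 hybrid mice inoculated ip with 10^5 L-1210 leukemia cells; test agents dissolved in 0.1 M phosphate buffer (pH 8), given ip 24 h after implantation (day 1) and on days 4 and 7. Median survival times of treated (T) and control (C) groups compared; % ILS = 100 × (T/C − 1).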

Mus musculus = assay: Toxicity in BDF/1 hybrid mouse xenografted with mouse L1210 cells assessed as optimal nontoxic dose administered q3d on day 1, 4 and 7; type: organism-based; settings: in vivo
How it was run: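 Male BDF/1 hybrid mice received 10^5 L-1210 leukemia cells ip. Test agents in 0.1 M phosphate buffer (pH 8) were given ip 24 h after implantation (day 1) and again on days 4 and 7. The optimal nontoxic dose is expressed as mg/kg × 3; where marked, it is the highest nontoxic dose tested.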

SMILES | IC50 (CCRF-CEM) [µg/mL] | MTD [1] [mg/kg] | GI50 [2] [nM] | IC50 (Thymidylate synthase) [nM] | IC50 (Dihydrofolate reductase) [nM] | ILS (L1210) [%] | Activity (Mus musculus) [mg/kg]
CN(CC1=Nc2c(N)nc(N)nc2N(Cc2ccc(Cl)c(Cl)c2)C1)c1ccc(C(=O)N[C@@H](CCC(=O)O)C(=O)O)cc1 | > 1 | 400 | 19.4 | 13000 | 3600 | 36 | –
CN(CC1=Nc2c(N)nc(N)nc2N(Cc2cccc3ccccc23)C1)c1ccc(C(=O)N[C@@H](CCC(=O)O)C(=O)O)cc1 | > 1 | 400 | 0.47 | 16000 | 4500 | 0 | –
CN(CC1=Nc2c(N)nc(N)nc2N(C)C1)c1ccc(C(=O)N[C@@H](CCC(=O)O)C(=O)O)cc1 | 0.23 (≈ 0.489 µM) | – | 0.1 | 4000 | 140 | 27 | 300
CCN1CC(CN(C)c2ccc(C(=O)N[C@@H](CCC(=O)O)C(=O)O)cc2)=Nc2c(N)nc(N)nc21 | 0.27 (≈ 0.557 µM) | 400 | 0.35 | 20000 | 900 | 18 | –
CN(CC1CNc2nc(N)nc(N)c2N1)c1ccc(C(=O)N[C@@H](CCC(=O)O)C(=O)O)cc1 (some centres not stated) | – | – | 0.14 | 5000 | 200 | – | –
CN(CC1=Nc2c(N)nc(N)nc2NC1)c1ccc(C(=O)N[C@@H](CCC(=O)O)C(=O)O)cc1 | 0.021 (≈ 0.046 µM) | – | 0.02 | 1000 | 20 | 9 | 30
CCCCCCN1CC(CN(C)c2ccc(C(=O)N[C@@H](CCC(=O)O)C(=O)O)cc2)=Nc2c(N)nc(N)nc21 | 0.58 (≈ 1.07 µM) | 400 | 0.27 | 43000 | 1800 | 0 | –
CN(CC1=Nc2c(N)nc(N)nc2N(Cc2ccccc2)C1)c1ccc(C(=O)N[C@@H](CCC(=O)O)C(=O)O)cc1 | 0.78 (≈ 1.43 µM) | 400 | 0.35 | 8000 | 740 | 25 | –
CN(Cc1cnc2nc(N)nc(N)c2n1)c1ccc(C(=O)N[C@@H](CCC(=O)O)C(=O)O)cc1 [METHOTREXATE] | 0.018 (≈ 0.0396 µM) | – | 0.04 | – | – | 70 | 15
CCCCN1CC(CN(C)c2ccc(C(=O)N[C@@H](CCC(=O)O)C(=O)O)cc2)=Nc2c(N)nc(N)nc21 | 0.23 (≈ 0.449 µM) | – | 1.2 | 19000 | 380 | 25 | 100
CN(CC1=Nc2c(N)nc(N)nc2N(CC2CCCCC2)C1)c1ccc(C(=O)N[C@@H](CCC(=O)O)C(=O)O)cc1 | 0.14 (≈ 0.253 µM) | – | 3.5 | 17000 | 870 | 27 | 300
CN(CC1CN(C)c2nc(N)nc(N)c2N1)c1ccc(C(=O)N[C@@H](CCC(=O)O)C(=O)O)cc1 (some centres not stated) | 0.14 (≈ 0.296 µM) | – | 1.4 | 39000 | 2500 | 9 | 200
